Measurements as given in ChEMBL document CHEMBL1142852, “A series of 5-(5,6)-dihydrouracil substituted 8-hydroxy-[1,6]naphthyridine-7-carboxylic acid 4-fluorobenzylamide inhibitors of HIV-1 integrase and viral replication in cells” (Bioorg Med Chem Lett, 2005).

What was measured:
[1] = target: Human immunodeficiency virus type 1 integrase (Human immunodeficiency virus 1, UniProt Q7ZJM1); test: Inhibition of strand transfer for HIV-1 integrase
[2] = Human plasma albumin binding in pH 7.4 at RT; assay type: ADME, cell-free
Outline: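 Binding to human plasma protein, mainly albumin, was measured by analytical HPLC with UV detection. The assay ran in pH 7.4 buffer at room temperature, and the result was reported as percent protein bound.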

[3] = system: Human immunodeficiency virus; test: Antiviral activity in presence of 10% FBS against HIV-1 replication in cells; assay type: functional, Human immunodeficiency virus 1; conditions: read-out: CIC95
[4] = system: Human immunodeficiency virus; test: Antiviral activity in presence of 50% NHS against HIV-1 replication in cells; assay type: functional, Human immunodeficiency virus 1; conditions: read-out: CIC95

Sequence of Human immunodeficiency virus type 1 integrase (Q7ZJM1 whole entry): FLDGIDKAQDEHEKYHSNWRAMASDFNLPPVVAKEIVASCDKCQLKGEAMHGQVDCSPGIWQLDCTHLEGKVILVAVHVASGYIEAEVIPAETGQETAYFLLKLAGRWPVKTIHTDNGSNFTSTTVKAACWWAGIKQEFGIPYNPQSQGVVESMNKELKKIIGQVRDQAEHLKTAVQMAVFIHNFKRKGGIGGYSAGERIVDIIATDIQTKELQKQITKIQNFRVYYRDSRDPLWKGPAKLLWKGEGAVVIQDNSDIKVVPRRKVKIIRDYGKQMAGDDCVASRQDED

SMILES | IC50 [1] | Activity [2] | IC95 ([3]; Human immunodeficiency virus 1) | IC95 ([4]; Human immunodeficiency virus 1) | IC95 [3] | IC95 [4]
O=C(NCc1ccc(F)cc1)c1ncc2cccnc2c1O | 32.8 nM | 99.2% | 1250 nM | 5000 nM |  | 
CN1C(=O)CC(c2nc(C(=O)NCc3ccc(F)cc3)c(O)c3ncccc23)N(C)C1=O (racemic) | 8.7 nM | 94.3% |  |  | 18.6 nM | 60.7 nM
O=C1CC(c2nc(C(=O)NCc3ccc(F)cc3)c(O)c3ncccc23)NC(=O)N1 (racemic) | 10 nM | 92.1% |  |  | 53.7 nM | 55.7 nM
CN1C(=O)CC(c2nc(C(=O)NCc3ccc(F)cc3)c(O)c3ncccc23)NC1=O (racemic) | 12.8 nM |  | 31.3 nM | 62.5 nM |  | 
CN1C(=O)NC(=O)CC1c1nc(C(=O)NCc2ccc(F)cc2)c(O)c2ncccc12 (racemic) | 12.5 nM |  | 15.6 nM | 15.6 nM |  | 
CN1C(=O)CC(c2nc(C(=O)NCc3ccc(F)cc3)c(O)c3ncccc23)N(C)C1=O (single isomer, unassigned; (+)) | 11.3 nM | 96% |  |  | 41.7 nM | 166.7 nM
O=C1CC(c2nc(C(=O)NCc3ccc(F)cc3)c(O)c3ncccc23)NC(=O)N1 (single isomer, unassigned; (+)) | 11 nM |  |  |  | 93.8 nM | 93.8 nM
CN1C(=O)CC(c2nc(C(=O)NCc3ccc(F)cc3)c(O)c3ncccc23)N(C)C1=O (single isomer, unassigned; (-)) | 35 nM | 95% |  |  | 20.1 nM | 40.2 nM
O=C1CC(c2nc(C(=O)NCc3ccc(F)cc3)c(O)c3ncccc23)NC(=O)N1 (single isomer, unassigned; (-)) | 13.3 nM |  |  |  | 125 nM | 125 nM
CN1C(=O)CC(c2nc(C(=O)NCc3ccc(F)cc3)c(O)c3ncccc23)N(C)C1=O (stereo in doubt; 14) | 27.5 nM | 97.8% |  |  | 250 nM | 1000 nM
